High-throughput results: PubChem, several laboratories
RORA act = activators of human nuclear receptor RORA | P35398 | actives 1.5% (n = 65,000) | activation, % at 10 µM | CHO-K1 Gal4-RORA LBD luciferase reporter, luminescence; percent increase over mock-subtracted basal signal;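 active means activation above the mean of all tested compounds plus 3 SD, cut at about 49% in these data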
Target sequence (P35398 whole entry, looked up, the tested form may be a part): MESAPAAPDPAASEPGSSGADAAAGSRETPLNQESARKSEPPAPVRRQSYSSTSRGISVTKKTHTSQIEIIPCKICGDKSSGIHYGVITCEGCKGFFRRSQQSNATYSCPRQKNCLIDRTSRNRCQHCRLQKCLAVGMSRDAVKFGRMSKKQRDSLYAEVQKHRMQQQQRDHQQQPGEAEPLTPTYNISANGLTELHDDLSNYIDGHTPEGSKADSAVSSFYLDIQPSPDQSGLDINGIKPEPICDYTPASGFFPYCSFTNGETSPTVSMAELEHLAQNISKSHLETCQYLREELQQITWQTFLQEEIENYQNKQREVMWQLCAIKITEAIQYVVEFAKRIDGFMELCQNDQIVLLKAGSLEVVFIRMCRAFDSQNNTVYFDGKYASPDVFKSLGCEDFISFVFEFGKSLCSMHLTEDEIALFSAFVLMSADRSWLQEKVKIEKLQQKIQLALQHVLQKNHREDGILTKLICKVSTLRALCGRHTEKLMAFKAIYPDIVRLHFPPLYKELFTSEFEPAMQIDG
MT1-MMP txn act = activates MT1-MMP transcription; activation factor at 10 µM; HT1080 MT1-MMP promoter luciferase reporter, luminescence, overnight; hits give high values; actives 0.16% (n = 86,000);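 active means activation factor of at least 2 for MT1-MMP transcription at 10 µM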
Jurkat viability = cytotoxic compounds reducing Jurkat cell viability | Jurkat E6.1 viability, ATP luminescence, 48 h | inhibition, % at 4 µM | actives 1.2% (n = 56,000) | AID 463;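 active means inhibition above the mean inhibition of all tested compounds plus 3 SD, cut at about 28% in these data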
SF1 activator = activators of human nuclear receptor SF-1; Q13285; CHO-K1 Gal4-SF-1 LBD luciferase reporter; % increase over DMSO SF-1-specific signal; activation, % at 10 µM; actives 1.9% (n = 65,000);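 active means activation above the mean activation of all tested compounds plus 3 SD, cut at about 50% in these data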
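Assay system: CHO-K1 cells co-transfected with Gal4 DBD–human SF-1 LBD, 5xGal4 luciferase reporter; doses: 10 µM only; incubation: 20 h compound exposure at 37 °C after 1 h cell settling; signal: luciferase light emission; evaluation: percent activation versus DMSO; repeats: one test per compound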
HEK293 NFkB inh = lowers PMA/ionomycin-induced NF-kB signal in HEK293 cells | inhibition, % at 3 µM | AID 465 | HEK-293 NF-kB luciferase reporter, luminescence | actives 0.21% (n = 62,000);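 active means inhibition above the mean of all tested compounds plus 3 SD, cut at about 40% in these data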
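System: NF-kB luciferase reporter HEK-293 cells | Replication: Single test | Control set: DMSO vs reference inhibitor | Evaluation: % inhibition | Schedule: 1 h pretreatment, 16 h stimulation, 37 °C | Probe or stimulus: PMA with ionomycin | Compound dosing: One dose, 3 µM | Detection: Luciferase luminescence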
Large screens that a line does not name were inactive. This is a sample that favours compounds with a hit; in the whole collection about 2.8% have one here.

O=C(CCN1C(=O)COc2ccccc21)NCCN1CCOCC1	none (no result: MT1-MMP txn act)
CCn1c(NC(=O)c2cccc(Cn3cc(Cl)cn3)c2)nc2ccccc21	Jurkat viability 75
c1ccc(-c2cc(N3CCCCC3)ncn2)cc1	SF1 activator 55.6
COc1ccc(-n2ncc3c(NCc4cccs4)ncnc32)cc1	SF1 activator 81.6
Cc1ccc2nc(-c3ccc(NC(=O)c4ccco4)cc3)[nH]c2c1	SF1 activator 50.1
Cc1ccc2c(CC(=O)NCc3ccco3)coc2c1C	RORA act 52.2, Jurkat viability 68.6 (no result: MT1-MMP txn act)
CCN1CCN(C(=O)C2CCN(Cc3nc(-c4ccc(Cl)cc4)oc3C)CC2)CC1	none
CC(=O)N(C)c1nc(-c2ccc(Cl)cc2)cs1	none (no result: Jurkat viability)
CC(C)Oc1cc(O)c2c(=O)c(-c3ccc(O)cc3)coc2c1	Jurkat viability 99, SF1 activator 58
O=C(COc1ccc(Cl)cc1)Nc1ccc(Cl)cn1	none
O=C(Oc1ccccc1N1C(=O)CCC1=O)c1ccco1	none (no result: Jurkat viability, HEK293 NFkB inh)
COc1cc(SC)ccc1C(=O)Nc1ccccc1C#N	SF1 activator 59.6
Cc1cc(C)n(-c2ccc(C(=O)Nc3nnc(C)s3)cc2)n1	none (no result: RORA act, Jurkat viability, SF1 activator, HEK293 NFkB inh)
Cc1nc2c3cnn(-c4ccc(C)c(C)c4)c3ncn2n1	SF1 activator 65
O=C(Nc1ccc(-c2nc3ncccc3o2)cc1)c1ccco1	SF1 activator 63
CCn1nnc(NC(=O)c2cccc(-c3cc4ccccc4oc3=O)c2)n1	SF1 activator 54.7
O=C(NCc1ccco1)c1cc(-c2ccc3c(c2)OCO3)on1	RORA act 51.0
COc1ccc(NC(=O)NC(C)c2ccncc2)cc1OC (centres undefined)	none
O=C(Cn1nnc(-c2ccncc2)n1)N(C1CCCCC1)C1CCCCC1	none
CCn1c(NCc2c[nH]c3ccccc23)nc2ccccc21	none
CCc1nnc2c3cnn(-c4ccc(C)c(C)c4)c3ncn12	RORA act 57, SF1 activator 58 (no result: MT1-MMP txn act, Jurkat viability)
CCOC(=O)CN1C(=O)C(Sc2nnc(-c3ccccc3OC)s2)CCc2ccccc21 (centres undefined)	none (no result: RORA act, Jurkat viability, SF1 activator, HEK293 NFkB inh)
c1ccc2c(c1)NC1(CCCCC1)n1c-2nc2ccccc21	RORA act 53
C=CCSc1n[nH]c(-c2ccc(OCCCC)cc2)n1	SF1 activator 67.9
Cn1cccc1CNC(=O)Nc1ccc(Cl)cc1	SF1 activator 54
C=CCN1C(=O)CSC1=Nc1cccc(O)c1	none (no result: Jurkat viability)
COc1ccc(OC)c(C(C)NC(=O)c2ccco2)c1 (centres undefined)	Jurkat viability 40.2
CC(=O)Nc1nc(COc2ccc3ccccc3c2)cs1	none (no result: RORA act, Jurkat viability, SF1 activator, HEK293 NFkB inh)
CCOC(=O)N1CCC(NC(=O)c2cc(C(=O)Nc3cccc(OC)c3)ccc2CO)CC1	none
Cc1cc(C)n(-c2ccc(C(=O)NCc3ccc4c(c3)OCO4)cc2)n1	none
O=C(NCN1CCN(c2ccccn2)CC1)c1cnccn1	none
CCOC(=O)CSC1=C(C#N)C(c2ccc(C)o2)CC(=O)N1 (centres undefined)	Jurkat viability 99
COc1ccc(C(=O)n2c(-c3ccco3)nc3ccccc32)cc1	RORA act 65.0, Jurkat viability 77.7
Cc1ccc(CNC(=O)CSc2ncccn2)cc1	none (no result: Jurkat viability)
c1ccc(CNc2ncnc3c2cnn3Cc2ccccc2)cc1	none (no result: RORA act, Jurkat viability, SF1 activator, HEK293 NFkB inh)
O=C(CN1C(=O)c2ccccc2S1(=O)=O)N1CCOCC1	MT1-MMP txn act 2.1
O=C(Nc1nc2ccc(S(=O)(=O)N3CCCC3)cc2s1)C1CCCCC1	Jurkat viability 93
Cn1cccc1CNC(=O)Nc1ccccc1	none (no result: RORA act, Jurkat viability, SF1 activator, HEK293 NFkB inh)
Clc1ccc(-n2nnnc2-c2ccccc2)cc1	none
Cc1ccc(/C(N)=N/OC(=O)c2ccco2)cc1	none (no result: RORA act, Jurkat viability, SF1 activator, HEK293 NFkB inh)
O=C(O)c1ccccc1-c1nc2ccccc2c(=O)[nH]1	none (no result: Jurkat viability)
CCOc1ccc(NC(=O)CSc2nccn2C)cc1	none (no result: Jurkat viability)
N#CCCn1cc(/C=N/O)c(-c2ccc(Cl)cc2)n1	none (no result: RORA act, Jurkat viability, SF1 activator, HEK293 NFkB inh)
CC(=O)C1C(c2ccc(OC(F)F)cc2)NC(=O)NC1(O)C(F)(F)F (centres undefined)	none
Cc1cccc(NC(=O)CN(C)S(=O)(=O)c2cccc3cccnc23)c1	none
COc1cccc(NC(=O)c2ccco2)c1	RORA act 54.2
CC(C)C(=O)c1cn(CC(=O)NCc2ccco2)c2ccccc12	none (no result: RORA act, Jurkat viability, SF1 activator, HEK293 NFkB inh)
